UPR XBP1 act: activators of adaptive XBP1 UPR arm, primary screen, cell-based, CHO-XBP1 luciferase reporter, luminescence, uHTS; activation, % at 20 µM; IRE1-XBP1 UPR activation; percent of tunicamycin response, DMSO as zero; 330,000 compounds, 0.33% hits;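 active = versus positive control, 20 µM dose yields 30% or more activation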;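 also: 100% = tunicamycin at 10 µg/mL and 0% = DMSO only wells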
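Material: IRE1-XBP1 luciferase reporter CHO line / Quantity: one thousand reporter cells per well / Buffer or medium: F12 with 10% serum / Compound: 20 µM single concentration, DMSO 1% / Times: 6 h treatment, 37 °C / Detection: Steady-Glo luciferase glow luminescence, 10 min after reagent addition / Benchmarks: tunicamycin high, DMSO low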
CHOP inh: inhibitors of CHOP promoter induction, primary screen, cell-based, unfolded protein response, luciferase reporter; AID 2732, 2010; CHO-K1 CHOP-promoter luciferase, tunicamycin-induced, 15-18 h; inhibition, % at 10 µM; 220,000 compounds, 3.8% hits;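 active = compounds that reduced the stress-induced luciferase reporter signal by more than about 70% of percent inhibition, limit read from the data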;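 also: 0% = tunicamycin plus vehicle and 100% = wells without tunicamycin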
CHOP UPR activ: activators of apoptotic CHOP UPR arm, primary screen, cell-based, CHO-CHOP luciferase reporter, luminescence, uHTS; UPR activation; percent of tunicamycin response over DMSO baseline; activation, % at 10 µM; 330,000 compounds, 0.34% hits; AID 449763, 2010;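 active = at 10 µM dose, activation of 40% or more, normalized to positive control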;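 also: 100% = tunicamycin at 10 µg/mL and 0% = DMSO alone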
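Test system: CHO CHOP reporter cells. Input: 500 CHO-CHOP cells per well. Medium: F12 with 10% FBS. Technique: luciferase luminescence. Measure: percent activation relative to tunicamycin control. Dosing: 10 µM compound, 0.5% DMSO. Timing: 16-18 h cell attachment, then 6 h compound exposure, 37 °C.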
VLA-4 inh: inhibition in human VLA-4 binding assay, primary screen, VLA-4 allosteric modulator project, MLPCN library, flow cytometry, VLA-4 expressing cells; Integrin alpha-4 (Homo sapiens), P13612; 330,000 compounds, 0.2% hits; AID 2557, 2010; inhibition, % (about 7 µM as worked out from the volumes in the protocol); ligand binding flow cytometry; in the data active = inhibition above about 50%
B2AR ag: beta2AR agonists driving receptor internalization, primary screen, cell-based, FAP fluorogen, flow cytometry; response, % (test concentration not listed); 340,000 compounds, 0.43% hits; Am2.2-beta2AR cells;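 active = response above a set limit, near 3 SD of response in nonfluorescent compounds, cut at about 42% in these data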
Target sequence (P07550 whole entry, looked up): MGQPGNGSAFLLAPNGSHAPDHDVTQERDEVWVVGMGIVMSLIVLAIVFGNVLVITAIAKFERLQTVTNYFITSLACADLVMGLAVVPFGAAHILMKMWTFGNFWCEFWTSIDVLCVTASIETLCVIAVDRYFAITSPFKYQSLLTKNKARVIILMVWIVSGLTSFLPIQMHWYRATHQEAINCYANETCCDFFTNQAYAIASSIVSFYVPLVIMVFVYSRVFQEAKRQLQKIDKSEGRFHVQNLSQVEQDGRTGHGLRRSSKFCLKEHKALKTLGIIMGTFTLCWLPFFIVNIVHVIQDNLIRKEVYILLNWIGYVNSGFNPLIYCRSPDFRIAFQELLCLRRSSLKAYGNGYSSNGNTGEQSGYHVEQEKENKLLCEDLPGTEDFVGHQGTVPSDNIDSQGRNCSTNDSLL
CHOP confirm: retest of CHOP induction inhibitors, confirmation, cell-based; 2,100 compounds, 45% hits; shares compounds with CHOP inh; CHO-CHOP promoter luciferase reporter, tunicamycin-induced, luminescence; inhibition, % at 10 µM; AID 504437, 2011;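 active = mean of three repeat readings of reporter signal inhibition above a set limit, cut at about 70% in these data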;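 also: 0% = tunicamycin plus vehicle and 100% = wells lacking tunicamycin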
The depositor's hits bear a star. The entries come from a sample that favours hits as a whole.

CC1=C(C)/C(=N\OS(=O)(=O)c2ccc(C)cc2)C=CC1=O was read as CHOP inh 108*, VLA-4 inh 5, B2AR ag 32 and CHOP confirm 104*.
Screening C=CCOc1ccc(/C=C2\SC(N3CCCCC3)=NC2=O)cc1 returned UPR XBP1 act 0, CHOP UPR activ 4, VLA-4 inh 5 and B2AR ag 3.
Cc1ccc(-c2nc3cc(N)ccc3o2)cc1 was read as UPR XBP1 act -2, CHOP inh 102*, CHOP UPR activ -1, VLA-4 inh 2, B2AR ag -2 and CHOP confirm 60.
Cc1c(-c2ccccc2)cnc2c(C)cccc12 was read as UPR XBP1 act -1, CHOP UPR activ 1, VLA-4 inh 27 and B2AR ag -3.
For COc1ccc([C@@H]2CC=C(C(=O)O)[C@H](c3cccc(Cl)c3)N2S(=O)(=O)c2ccc(C)cc2)cc1OC the results were UPR XBP1 act 7, CHOP UPR activ 0, VLA-4 inh -2 and B2AR ag -6.
`CNCC(O)COc1ccccc1` (stereo not drawn) gave UPR XBP1 act 2, CHOP inh 104*, CHOP UPR activ -1, VLA-4 inh -3, B2AR ag 2 and CHOP confirm 5.
Screening CCN1C(=O)/C(=C/c2ccc(C)s2)NC1=S returned UPR XBP1 act 0, CHOP inh 19, CHOP UPR activ 2, VLA-4 inh -6 and B2AR ag -2.
`Cc1ccc(Nc2nc(N)c([N+](=O)[O-])c(N3CCCC(C)C3)n2)cc1C` (stereo not drawn) gave UPR XBP1 act 3, CHOP inh 101*, CHOP UPR activ 1, VLA-4 inh 4, B2AR ag -2 and CHOP confirm 64.
Screening O=C(N/N=C/c1cccs1)c1cccc(S(=O)(=O)Nc2ccc(Cl)cc2)c1 returned UPR XBP1 act -1, CHOP inh 7, CHOP UPR activ -2, VLA-4 inh 9 and B2AR ag -7.
Screening O=C(O)CCc1ccc(S(=O)(=O)Nc2ccccc2N2CCCCC2)cc1 returned UPR XBP1 act -3, CHOP UPR activ -1, VLA-4 inh 9 and B2AR ag 3.
OC(COc1cccc2ccccc12)CN1CCN(c2ccc(Cl)cc2)CC1 (stereo not drawn) was read as UPR XBP1 act 2, CHOP inh 38, CHOP UPR activ -1, VLA-4 inh -10 and B2AR ag -8.
Screening Cc1cccnc1NC(=O)CN1C(=O)COc2ccc(Cl)cc21 returned UPR XBP1 act -4, CHOP UPR activ 0, VLA-4 inh -8 and B2AR ag 3.
For COc1ccc(CNC(=O)CN2C(=O)COc3ccc(S(=O)(=O)N4CCC(C)CC4)cc32)cc1 the results were UPR XBP1 act -2, CHOP UPR activ -1, VLA-4 inh 5 and B2AR ag 2.
Screening CCC1CCCCN1c1nc(-c2ccncc2)nc2ccccc12 (stereo not drawn) returned UPR XBP1 act 4, CHOP inh 99*, CHOP UPR activ 1, VLA-4 inh 3, B2AR ag 5 and CHOP confirm 15.
Screening O=C1C=CC(=O)N1CCCCCCN1C(=O)C=CC1=O returned CHOP inh 107*, VLA-4 inh 8 and CHOP confirm 116*.
Screening Cc1cc(C(=O)COC(=O)c2ccccc2O)c(C)n1Cc1cccs1 returned UPR XBP1 act -6, CHOP inh 109*, CHOP UPR activ -8, VLA-4 inh 1, B2AR ag 1 and CHOP confirm 111*.
Cc1ccccc1/C=N/n1c(-c2cc(-c3ccccc3)n[nH]2)n[nH]c1=S was read as UPR XBP1 act -2, CHOP inh 104*, CHOP UPR activ 1, VLA-4 inh 6, B2AR ag 2 and CHOP confirm 57.
For O=C(NCc1cccnc1)c1ccc(-c2ccc(Cl)cc2)o1 the results were UPR XBP1 act 3, CHOP inh 29, CHOP UPR activ 0, VLA-4 inh 0 and B2AR ag 4.

Screening results from PubChem BioAssay.
